Test results taken from ChEMBL document CHEMBL4024751, “Hit-to-Lead Optimization and Discovery of 5-((5-([1,1'-Biphenyl]-4-yl)-6-chloro-1H-benzo[d]imidazol-2-yl)oxy)-2-methylbenzoic Acid (MK-3903): A Novel Class of Benzimidazole-Based Activators of AMP-Activated Protein Kinase” (J Med Chem, 2017).

Columns and labels:
[1] = system: Mus musculus; experiment: In vivo activation of AMPK in db/+ mouse assessed as decrease in hepatic fatty acid synthesis at 3 mg/kg, po administered via gavage 1 hr or 8 hrs prior to [3]H20 administration measured 2 hrs post dose by liquid scintillation counting method relative to control; type: functional; set-up: scale not given: the % may be the effect or the level left
How it was run: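 Before dosing, db/+ mice were fed a 64% fructose-enriched diet for 1 week to raise fatty acid synthesis. Single oral doses of 3, 10 or 30 mg/kg were given. Hepatic de novo fatty acid synthesis was measured 2 h and 8 h after dosing and expressed as percent inhibition versus vehicle.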

[2] = system: Mus musculus; experiment: Antidiabetic activity in diet-induced obese mouse assessed as reduction in insulin resistance index by measuring suppression of insulin excursion at 30 mg/kg, po qd for 12 days followed by oral dextrose challenge 4 hrs post fasting on day 12 measured after 20 mins by OGTT relative to control; type: functional; set-up: scale not given: the % may be the effect or the level left
How it was run: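 DIO mice dosed orally (3−30 mg/kg BID or 30 mg/kg QD) for 12 days, then given an oral glucose tolerance test after a 4 h fast on day 12. Blood glucose and insulin measured 20 min after the glucose bolus. Insulin resistance index = glucose (mM) × insulin (ng/mL), compared with vehicle.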

[3] = Tmax in Sprague-Dawley rat at 1 mg/kg, iv or 4 mg/kg administered through oral gavage by LC-MS/MS analysis; type: ADME, organism-based; settings: in vivo
How it was run: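 Single-dose PK given IV and PO. Doses: mice 2/10, rats 1/4, dogs 0.5/1 mg/kg IV/PO. Parameters derived: CLp, Vdss, terminal t1/2, Cmax, tmax, F, and oral AUC normalized to dose.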

Compound: Cc1ccc(Oc2nc3cc(-c4ccc(-c5ccccc5)cc4)c(Cl)cc3[nH]2)cc1C(=O)O
- Activity [1]: 60%
- Activity [2]: 54%
- Tmax [3]: 30 min
